Paper PMC5490379 (Molecular pharmaceutics, 2017)
Values belong to the compound of their own block, whether it stands above or below them.

Assays:
[1] = system: PC-3 prostate tumors; settings: mice bearing PC-3 prostate tumors; ref [30]; cited from earlier work
[2] = molecular target: σ1 receptor (Cavia porcellus, UniProt Q60492); assay: In vitro σ1 binding assay; parameters: species or system guinea pig; settings: for Ki σ1: guinea pig brain membrane homogenates; for fold reduction in σ1 affinity: compared with 3a
Procedure, shortened: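 Guinea pig brain membrane homogenate (300–500 µg protein) incubated with 3 nM [3H]-(+)-pentazocine (51.7 Ci/mmol) and test compound (10-4 to 10-12 M) in 50 mM Tris-HCl pH 8.0, 25 °C, 120 min. Stopped with ice-cold 10 mM Tris-HCl pH 8.0, filtered on PEI-soaked glass fibre filters, washed twice. […] IC50 by iterative curve fitting; Ki by Cheng-Prusoff. Protein by Lowry.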

[3] = molecular target: T1, σ2 receptor (Rattus norvegicus, UniProt Q5U3Y7); assay: In vitro σ2 binding assay; settings: for Ki σ2: rat liver membrane homogenates, 3 nM [^3H]DTG, 1 μM dextrallorphan; for fold reduction in σ2 affinity: compared with 3a
T1 sequence (Q5U3Y7 1-176): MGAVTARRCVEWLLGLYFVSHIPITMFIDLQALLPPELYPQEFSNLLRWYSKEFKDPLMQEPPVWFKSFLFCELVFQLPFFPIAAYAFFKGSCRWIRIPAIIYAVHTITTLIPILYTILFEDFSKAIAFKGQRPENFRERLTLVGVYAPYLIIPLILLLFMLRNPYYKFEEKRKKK
Procedure, shortened: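 Rat liver membrane homogenate (150–200 µg protein) incubated with 3 nM [3H]DTG (39.4 Ci/mmol) plus 1 µM dextrallorphan to mask σ1 sites, with test compound from 10-4 to 10-12 M. Conditions as for σ1: 50 mM Tris-HCl pH 8.0, 25 °C, 120 min, then filtration. […] IC50 by curve fitting, converted to Ki by Cheng-Prusoff.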

[4] = Mouse liver microsomal assay; format: in vitro ADME; settings: liver microsomes
Procedure, shortened: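 Mouse liver microsomes (20 mg/mL stock) diluted in 0.1 M phosphate buffer containing 3.3 mM MgCl2. Test compound added from a 100 µM stock, with verapamil as positive control. Intact test compound quantified over time by LC-MS/MS, and metabolic degradation half-life derived from its disappearance.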

[5] = system: σ1 receptor; settings: ref [10]; cited from earlier work

Sequence of σ1 receptor (Cavia porcellus, UniProt Q60492) (Q60492 whole entry): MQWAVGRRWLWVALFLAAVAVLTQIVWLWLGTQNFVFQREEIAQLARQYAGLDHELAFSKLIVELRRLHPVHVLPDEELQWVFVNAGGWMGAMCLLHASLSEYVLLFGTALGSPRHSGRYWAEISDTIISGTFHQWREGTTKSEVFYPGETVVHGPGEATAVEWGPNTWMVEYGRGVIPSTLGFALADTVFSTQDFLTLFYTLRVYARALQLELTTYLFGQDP

Compound: [11CH3]Oc1cccc2c1CCCC2CCCN1CCN(C2CCCCC2)CC1 (stereo not shown) [[^11C]PB28]
tumor uptake [1]: poor tumor uptake

Ki σ1 ([2]; 3 nM [^3H]-(+)-pentazocine): devoid of σ receptor binding affinity
Ki σ2 [3]: devoid of σ receptor binding affinity
Compound: O=C(NCCN1CCCCC1)c1cc(Br)ccc1O [Compound 2, 5-Bromo-2-hydroxy-N-{2-(piperidin-1-yl)ethyl}benzamide]

Ki σ1 ([2]; 3 nM [^3H]-(+)-pentazocine): devoid of σ receptor binding affinity
Ki σ2 [3]: devoid of σ receptor binding affinity
Compound: O=C(NCCN1CCCCC1)c1ccc(O)c(Br)c1 [Compound 6, 3-Bromo-4-hydroxy-N-{2-(piperidin-1-yl)ethyl}benzamide]

fold reduction in σ1 affinity [2]: 6 fold
fold reduction in σ2 affinity [3]: 4 fold
Compound: O=C(NCCN1CCCCC1)c1ccc(OCCF)c(Br)c1 [Compound 7a, 3-Bromo-4-(2-fluoroethoxy)-N-{2-(piperidin-1-yl)-ethyl}benzamide]

half-life at 1 μM [4]: 5.94 min
Ki ([2]; Ki σ1, guinea pig brain membrane homogenates, 3 nM [^3H]-(+)-pentazocine): 6.3 nM
Compound: O=C(NCCN1CCCCC1)c1cc(Br)ccc1OCCF [Compound 3a, 5-Bromo-2-(2-fluoroethoxy)-N-{2-(piperidin-1-yl)ethyl}benzamide]

Compound: COc1ccc(C(=O)NCCN2CCCCC2)cc1I [PIMBA]
σ1 affinity [5]: nanomolar

fold reduction in σ1 affinity [2]: 9 fold
fold reduction in σ2 affinity [3]: 9 fold
Compound: O=C(NCCN1CCCCC1)c1cc(Br)ccc1OCCCF [Compound 3b, 5-Bromo-2-(3-fluoropropoxy)-N-{2-(piperidin-1-yl)ethyl}benzamide]

Compound: O=C(NCCN1CCCCC1)c1ccc(I)cc1 [Compound 4-IPAB]
σ1 affinity [5]: nanomolar
